Reference: article PMC8268672 (Bioorganic Chemistry, 2021)
In brackets after ≈: the same amount, converted by molar mass. Read-outs that look alike come from different tables or passages of the source.

How the values were obtained:
[1] = system: Klebsiella aerogenes (NCIM-2098); test: Agar disk diffusion, inhibition zone; assay type: cell-based; settings: 100 µg/8 mm disc, triplicate, mean ± SD
[2] = system: Influenza A/H1N1 A/Ned/378/05; test: CPE reduction assay in MDCK cells; assay type: cell-based; settings: Influenza A virus
[3] = system: Staphylococcus aureus (ATCC 29213); test: Agar disk diffusion, inhibition zone; assay type: cell-based; settings: 100 µg/8 mm disc, triplicate, mean ± SD
Procedure, shortened: (§1)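 Agar disk diffusion on Mueller-Hinton agar plates seeded with a standard bacterial suspension. Test compound stock in DMSO, diluted with distilled water; 8 mm sterile filter-paper discs soaked in the solution. Ampicillin was the reference. Plates incubated at 35 °C for 24 h, in triplicate. Read-out is the average inhibition-zone diameter (mm) around each disc.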

[4] = system: Influenza A/H3N2 A/HK/7/87; test: CPE reduction assay in MDCK cells; assay type: cell-based; settings: Influenza A virus
[5] = system: Sindbis virus; test: CPE reduction assay in Vero cells; assay type: cell-based; settings: read-out: Antiviral EC50, Sindbis virus
[6] = system: Yellow Fever virus; test: microbe, parasite or virus in culture; assay type: cell-based; settings: Yellow fever virus, Vero, read-out: Antiviral EC50, Yellow Fever virus
[7] = system: Bacillus cereus (NCIM-2458); test: Agar disk diffusion, inhibition zone; assay type: cell-based; settings: 100 µg/8 mm disc, triplicate, mean ± SD
[8] = system: Bacillus cereus (NCIM-2458); test: MIC, broth microdilution; assay type: cell-based; settings: NCIM2458, read-out: Minimum inhibitory concentration (MIC), BC
Procedure, shortened: (§2)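 Broth microdilution per CLSI in Mueller-Hinton broth, using two-fold serial dilutions of test compound and reference drugs from 512 to 0.25. Bacterial broth cultures were grown 2-6 h to 0.5 McFarland turbidity, then diluted with sterile solution to the final inoculum. MIC is reported in µg/mL.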

[9] = system: Aspergillus niger (NCIM 2191); test: Agar disk diffusion, inhibition zone; assay type: cell-based; settings: 100 µg/8 mm disc, triplicate, mean ± SD
Procedure, shortened: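 For the fungal strain, discs soaked in test compound solution (DMSO stock diluted with distilled water) sat on seeded Mueller-Hinton agar. Clotrimazole was the reference. Incubation ran 48 h at 35 °C, in triplicate. Zone of growth inhibition recorded in mm as the mean diameter around each disc.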

[10] = system: Cryptococcus neoformans (ATCC 9011); test: MIC, broth microdilution; assay type: cell-based; settings: ATCC9011, read-out: Minimum inhibitory concentration (MIC), CN
Procedure, shortened: (§3)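 Antifungal MICs by CLSI broth microdilution in Sabouraud liquid medium. Test compounds and standard drugs are serially diluted two-fold from 512 to 0.25. The fungal broth culture is grown 24 h at 35 °C to a 0.5 McFarland turbidity, then adjusted with sterile solution to the final inoculum.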

[11] = system: Aspergillus fumigatus (NCIM 2081); test: MIC, broth microdilution; assay type: cell-based; settings: NCIM2081, read-out: Minimum inhibitory concentration (MIC), AF
Procedure, shortened: as §3

[12] = system: Cryptococcus neoformans (ATCC 9011); test: Agar disk diffusion, inhibition zone; assay type: cell-based; settings: 100 µg/8 mm disc, triplicate, mean ± SD
[13] = system: Vero cells; settings: Vero cell cultures; microscopically detectable alteration of normal cell morphology
[14] = system: Salmonella typhimurium (NCIM-2501); test: Agar disk diffusion, inhibition zone; assay type: cell-based; settings: 100 µg/8 mm disc, triplicate, mean ± SD
[15] = system: Human Coronavirus (229E); test: CPE reduction assay in HEL cells; assay type: cell-based; settings: read-out: Antiviral EC50, Human Coronavirus (229E)
[16] = system: Adeno virus-2; test: CPE reduction assay in HEL cells; assay type: cell-based; settings: read-out: Antiviral EC50, Adeno virus-2
[17] = system: Candida albicans (NCIM 2087); test: Agar disk diffusion, inhibition zone; assay type: cell-based; settings: 100 µg/8 mm disc, triplicate, mean ± SD
[18] = system: MT4 cells; settings: MT4 cell cultures; colorimetric MTT cell viability assay
[19] = system: Reovirus-1; test: CPE reduction assay in Vero cells; assay type: cell-based; settings: read-out: Antiviral EC50, Reovirus-1
[20] = system: Aspergillus niger (NCIM 2191); test: MIC, broth microdilution; assay type: cell-based; settings: NCIM2191, read-out: Minimum inhibitory concentration (MIC), AN
Procedure, shortened: as §3

[21] = system: Pseudomonas aeruginosa (MCCB 0035); test: Agar disk diffusion, inhibition zone; assay type: cell-based; settings: 100 µg/8 mm disc, triplicate, mean ± SD
[22] = system: Coxsackie virus B4; test: CPE reduction assay in Vero cells; assay type: cell-based; settings: Enterovirus B, read-out: Antiviral EC50, Coxsackie virus B4
[23] = system: Human embryonic lung (HEL) cells; settings: HEL cell cultures; microscopically detectable alteration of normal cell morphology
[24] = system: Aspergillus fumigatus (NCIM 2081); test: Agar disk diffusion, inhibition zone; assay type: cell-based; settings: 100 µg/8 mm disc, triplicate, mean ± SD
[25] = system: Vaccinia virus; test: microbe, parasite or virus in culture; assay type: cell-based; settings: Orthopoxvirus vaccinia, HEL, read-out: Antiviral EC50, Vaccinia virus
[26] = system: Staphylococcus aureus (ATCC 29213); test: MIC, broth microdilution; assay type: cell-based; settings: ATCC29213, read-out: Minimum inhibitory concentration (MIC), SA
Procedure, shortened: (§4)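 Antibacterial MICs by CLSI broth microdilution in Mueller-Hinton broth. Test compounds and standard drugs are serially diluted two-fold from 512 to 0.25. The bacterial broth culture is grown 2-6 h to a 0.5 McFarland turbidity, then adjusted with sterile solution to the final inoculum.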

[27] = system: Influenza B B/Ned/537/05; test: CPE reduction assay in MDCK cells; assay type: cell-based; settings: Influenza B virus, read-out: Antiviral EC50, Influenza B B/Ned/537/05, MTS
[28] = system: Madin Darby canine kidney (MDCK) cells; settings: dog
[29] = system: Klebsiella aerogenes (NCIM-2098); test: MIC, broth microdilution; assay type: cell-based; settings: NCIM2098, read-out: Minimum inhibitory concentration (MIC), KA
Procedure, shortened: as §4

[30] = system: Punta Toro virus; test: CPE reduction assay in Vero cells; assay type: cell-based; settings: read-out: Antiviral EC50, Punta Toro virus
[31] = system: Escherichia coli (ATCC 8739); test: Agar disk diffusion, inhibition zone; assay type: cell-based; settings: 100 µg/8 mm disc, triplicate, mean ± SD
Procedure, shortened: as §1

[32] = system: Streptococcus pneumonia (ATCC 49619); test: Agar disk diffusion, inhibition zone; assay type: cell-based; settings: 100 µg/8 mm disc, triplicate, mean ± SD
[33] = system: Candida albicans (NCIM 2087); test: MIC, broth microdilution; assay type: cell-based; settings: NCIM2087, read-out: Minimum inhibitory concentration (MIC), CA
Procedure, shortened: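 CLSI broth microdilution in Sabouraud liquid medium, with test compound two-fold serially diluted from 512 to 0.25. Fungal broth culture grown 24 h at 35 °C to 0.5 McFarland turbidity, then adjusted with sterile solution to a final […] inoculum. MIC expressed in µg/mL.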

[34] = system: Para-influenza-3 virus; test: CPE reduction assay in Vero cells; assay type: cell-based, Parainfluenza-3 virus; settings: Vero, read-out: Antiviral EC50, Para-influenza-3 virus
[35] = system: Pseudomonas aeruginosa (MCCB 0035); test: MIC, broth microdilution; assay type: cell-based; settings: read-out: Minimum inhibitory concentration (MIC), PA
Procedure, shortened: as §2

[36] = system: Escherichia coli (ATCC 8739); test: MIC, broth microdilution; assay type: cell-based; settings: ATCC8739, read-out: Minimum inhibitory concentration (MIC), EC
Procedure, shortened: as §2

[37] = system: Lactobacillus casei (NCIM-2651); test: Agar disk diffusion, inhibition zone; assay type: cell-based; settings: 100 µg/8 mm disc, triplicate, mean ± SD
[38] = read-out: Antiviral EC50, Influenza A/H1N1 A/Ned/378/05, MTS
[39] = read-out: Antiviral EC50, Influenza A/H1N1 A/Ned/378/05, visual CPE score
[40] = read-out: Antiviral EC50, Influenza A/H3N2 A/HK/7/87, MTS
[41] = read-out: Antiviral EC50, Influenza A/H3N2 A/HK/7/87, visual CPE score

Structure (SMILES)	Diameter of growth inhibition zone, KA [1] [mm]	EC50 [2, 38] [µM]	EC50 [2, 39] [µM]	Diameter of growth inhibition zone, SA [3] [mm]	EC50 [4, 40] [µM]	EC50 [4, 41] [µM]	EC50 [5] [µM]	EC50 [6] [µM]	Diameter of growth inhibition zone, BC [7] [mm]	MIC [8] [µg/mL]	Diameter of growth inhibition zone, AN [9] [mm]	MIC [10] [µg/mL]	MIC [11] [µg/mL]	Diameter of growth inhibition zone, CN [12] [mm]	Minimum cytotoxic conc. [13] [µM]	Diameter of growth inhibition zone, ST [14] [mm]	EC50 [15] [µM]	EC50 [16] [µM]	Diameter of growth inhibition zone, CA [17] [mm]	Minimum cytotoxic conc. [18] [µM]	also measured
Cc1ccc(S(=O)(=O)N2C(=O)CSC2c2ccccc2[N+](=O)[O-])cc1 (stereo not drawn) [5o, 3-[(4-Methylphenyl)sulfonyl]-2-(2-nitrophenyl)-1,3-thiazolidin-4-one]	12 ± 0.34	> 100	> 100	15 ± 1.5	> 100	> 100	> 100	> 100	10 ± 0.6	64 (≈ 169 µM)	19 ± 1.5	2 (≈ 5.28 µM)	16 (≈ 42.3 µM)	19 ± 1.2	>100	10 ± 0.8	> 100	> 100	20 ± 1.1	>125	EC50 [19]: > 100 µM; MIC [20]: 16 µg/mL (≈ 42.3 µM); Diameter of growth inhibition zone, PA [21]: 15 ± 1.1 mm; EC50 [22]: > 100 µM; Minimum cytotoxic conc. [23]: >100 µM; Diameter of growth inhibition zone, AF [24]: 18 ± 0.9 mm; EC50 [25]: > 100 µM; MIC [26]: 16 µg/mL (≈ 42.3 µM); EC50 [27]: > 100 µM; Cytotoxicity, Minimum cytotoxic conc. [28]: >100 µM; MIC [29]: 32 µg/mL (≈ 84.6 µM); EC50 [30]: > 100 µM; Diameter of growth inhibition zone, EC [31]: 16 ± 0.9 mm; Diameter of growth inhibition zone, SP [32]: 10 ± 1.5 mm; MIC [33]: 8 µg/mL (≈ 21.1 µM); EC50 [34]: > 100 µM; MIC [35]: 32 µg/mL (≈ 84.6 µM); MIC [36]: 16 µg/mL (≈ 42.3 µM); Diameter of growth inhibition zone, LC [37]: 12 ± 0.66 mm
Cc1ccc(S(=O)(=O)N2C(=O)CSC2c2cccc([N+](=O)[O-])c2)cc1 (stereo not drawn) [5p, 3-[(4-Methylphenyl)sulfonyl]-2-(3-nitrophenyl)-1,3-thiazolidin-4-one]	14 ± 0.75	> 100	> 100	16 ± 0.9	> 100	> 100	> 100	> 100	10 ± 0.4	64 (≈ 169 µM)	20 ± 0.9	2 (≈ 5.28 µM)	8 (≈ 21.1 µM)	19 ± 1.0	>100	12 ± 0.1	> 100	> 100	22 ± 1.2	>125	EC50 [19]: > 100 µM; MIC [20]: 8 µg/mL (≈ 21.1 µM); Diameter of growth inhibition zone, PA [21]: 14 ± 1.1 mm; EC50 [22]: > 100 µM; Minimum cytotoxic conc. [23]: >100 µM; Diameter of growth inhibition zone, AF [24]: 20 ± 1.1 mm; EC50 [25]: > 100 µM; MIC [26]: 32 µg/mL (≈ 84.6 µM); EC50 [27]: > 100 µM; Cytotoxicity, Minimum cytotoxic conc. [28]: >100 µM; MIC [29]: 16 µg/mL (≈ 42.3 µM); EC50 [30]: > 100 µM; Diameter of growth inhibition zone, EC [31]: 16 ± 0.69 mm; Diameter of growth inhibition zone, SP [32]: 08 ± 0.87 mm; MIC [33]: 4 µg/mL (≈ 10.6 µM); EC50 [34]: > 100 µM; MIC [35]: 64 µg/mL (≈ 169 µM); MIC [36]: 32 µg/mL (≈ 84.6 µM); Diameter of growth inhibition zone, LC [37]: 12 ± 1.56 mm
Cc1ccc(S(=O)(=O)N2C(=O)CSC2c2cccc(Br)c2)cc1 (stereo not drawn) [5c, 2-(3-Bromophenyl)-3-[(4-methylphenyl)sulfonyl]-1,3-thiazolidin-4-one]	14 ± 0.6	> 100	> 100	17 ± 1.2	> 100	> 100	> 100	> 100	12 ± 0.32	32 (≈ 77.6 µM)	12 ± 0.6	64 (≈ 155 µM)	32 (≈ 77.6 µM)	7.5 ± 0.5	>100	12 ± 0.32	> 100	> 100	12.1 ± 0.9	>125	EC50 [19]: > 100 µM; MIC [20]: 32 µg/mL (≈ 77.6 µM); Diameter of growth inhibition zone, PA [21]: 16 ± 1.5 mm; EC50 [22]: > 100 µM; Minimum cytotoxic conc. [23]: >100 µM; Diameter of growth inhibition zone, AF [24]: 11 ± 1.5 mm; EC50 [25]: > 100 µM; MIC [26]: 32 µg/mL (≈ 77.6 µM); EC50 [27]: > 100 µM; Cytotoxicity, Minimum cytotoxic conc. [28]: >100 µM; MIC [29]: 16 µg/mL (≈ 38.8 µM); EC50 [30]: > 100 µM; Diameter of growth inhibition zone, EC [31]: 19 ± 0.53 mm; Diameter of growth inhibition zone, SP [32]: 10 ± 0.9 mm; MIC [33]: 32 µg/mL (≈ 77.6 µM); EC50 [34]: > 100 µM; MIC [35]: 16 µg/mL (≈ 38.8 µM); MIC [36]: 16 µg/mL (≈ 38.8 µM); Diameter of growth inhibition zone, LC [37]: 14 ± 0.43 mm
